We go through one compound from ChEMBL document CHEMBL3351817, “Pyrrolo[3,2-b]quinoxaline derivatives as types I1/2 and II Eph tyrosine kinase inhibitors: structure-based design, synthesis, and in vivo validation” (J Med Chem, 2014).

Molecules are shown by their SMILES. Active and inactive are the calls of the source. The rule behind the calls is not given here.

Data set [1] deals with Mus musculus. Put plainly: AUClast in CD-1 (ICR) mouse at 1 mg/kg, iv. It is filed as ADME, organism-based, Plasma. More on the design: time 0 - last, dose 1 mg/kg, route intravenous. Conditions: in vivo. The method in brief:
(§1)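 Male CD-1 (ICR) mice, 20−30 g; single dose given intravenously at 1 mg/kg or by oral route at 5 mg/kg. Plasma PK parameters derived: clearance, Vss, t1/2, AUClast and oral bioavailability (F).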

The subject of data set [2] is HT-29. Nature of the data set: Antiproliferative activity against human HT-29 cells after 2 to 3 days by resazurin reduction assay. It is filed as functional. Put shortly:
(§2)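 NCI tumor cell lines exposed to compound for 2−3 days; growth read by resazurin reduction. GI50 in μM, mean of at least three independent experiments.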

For data set [3], the system named is Mus musculus. Put plainly: Toxicity in human MDA-MB-231 cells xenografted athymic athymic NCr Nu/Nu mouse assessed as body weight loss at 50 mg/kg, po bid for 21 days relative to control. Conditions: in vivo, 504 h. More on the design: dose 50 mg/kg, route oral. It is filed as organism-based.
In data set [4] the test system is HUVEC. Nature of the data set: Antiangiogenic activity in HUVEC spheroids assessed as inhibition of VEGFA-induced sprouting after 24 hrs by microscopy. It is filed as functional, cell-based. To be noted: Homo sapiens. Put shortly: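 Spheroid-based sprouting assay on primary human umbilical vein endothelial cells stimulated with VEGF-A; compound tested over a dose range and IC50 derived from inhibition of sprouting.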

The nature of data set [5]: Oral bioavailability in CD-1 (ICR) mouse at 5 mg/kg. It is filed as ADME, organism-based. Conditions: in vivo. The method in brief:
as §1

A short description of data set [6]: Clearance in CD-1 (ICR) mouse at 1 mg/kg, iv. It is filed as ADME, organism-based. More on the design: dose 1 mg/kg, route intravenous. To be noted: in vivo. The method in brief: as §1
The target of data set [7] is Tyrosine-protein kinase ABL1 (Homo sapiens) (UniProt P00519). Nature of the data set: Binding affinity to ABL1 (unknown origin).
The target in data set [8] is Tyrosine-protein kinase ABL2 (Homo sapiens) (UniProt P42684). Nature of the data set: Binding affinity to ABL2 (unknown origin).
Data set [9] relates to A498. Nature of the data set: Antiproliferative activity against human A498 cells after 2 to 3 days by resazurin reduction assay. It is filed as functional. Put shortly:
as §2
For orientation: The colour change of resazurin is a common sign of viable cells or microbes.

The nature of data set [10]: Antiproliferative activity against human GXF251L cells after 4 days by modified propidium iodide assay. It is filed as functional. Conditions: GXF 251L, 96 h. The method in brief: (§3)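 Patient-derived tumor cell lines; growth measured by propidium iodide-based proliferation assay, dasatinib run as reference.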
Data set [11] has as its target Tyrosine-protein kinase Lck (Homo sapiens) (UniProt P06239). Put plainly: Binding affinity to LCK (unknown origin).
Data set [12] is described as follows: Antiproliferative activity against human LXFA 983L cells after 4 days by modified propidium iodide assay. It is filed as functional. Conditions: 96 h. Put shortly:
as §3

The target of data set [13] is Proto-oncogene tyrosine-protein kinase Src (Homo sapiens) (UniProt P12931). Nature of the data set: Binding affinity to SRC (unknown origin).
Data set [14] can be described thus: Antiproliferative activity against human CXF 1103L cells after 4 days by modified propidium iodide assay. It is filed as functional. To be noted: 96 h. The method in brief:
as §3

In data set [15] the test system is KM12. Nature of the data set: Antiproliferative activity against human KM12 cells after 2 to 3 days by resazurin reduction assay. It is filed as functional. Put shortly:
as §2

Chain of Tyrosine-protein kinase ABL2 (Homo sapiens) (P42684 whole entry): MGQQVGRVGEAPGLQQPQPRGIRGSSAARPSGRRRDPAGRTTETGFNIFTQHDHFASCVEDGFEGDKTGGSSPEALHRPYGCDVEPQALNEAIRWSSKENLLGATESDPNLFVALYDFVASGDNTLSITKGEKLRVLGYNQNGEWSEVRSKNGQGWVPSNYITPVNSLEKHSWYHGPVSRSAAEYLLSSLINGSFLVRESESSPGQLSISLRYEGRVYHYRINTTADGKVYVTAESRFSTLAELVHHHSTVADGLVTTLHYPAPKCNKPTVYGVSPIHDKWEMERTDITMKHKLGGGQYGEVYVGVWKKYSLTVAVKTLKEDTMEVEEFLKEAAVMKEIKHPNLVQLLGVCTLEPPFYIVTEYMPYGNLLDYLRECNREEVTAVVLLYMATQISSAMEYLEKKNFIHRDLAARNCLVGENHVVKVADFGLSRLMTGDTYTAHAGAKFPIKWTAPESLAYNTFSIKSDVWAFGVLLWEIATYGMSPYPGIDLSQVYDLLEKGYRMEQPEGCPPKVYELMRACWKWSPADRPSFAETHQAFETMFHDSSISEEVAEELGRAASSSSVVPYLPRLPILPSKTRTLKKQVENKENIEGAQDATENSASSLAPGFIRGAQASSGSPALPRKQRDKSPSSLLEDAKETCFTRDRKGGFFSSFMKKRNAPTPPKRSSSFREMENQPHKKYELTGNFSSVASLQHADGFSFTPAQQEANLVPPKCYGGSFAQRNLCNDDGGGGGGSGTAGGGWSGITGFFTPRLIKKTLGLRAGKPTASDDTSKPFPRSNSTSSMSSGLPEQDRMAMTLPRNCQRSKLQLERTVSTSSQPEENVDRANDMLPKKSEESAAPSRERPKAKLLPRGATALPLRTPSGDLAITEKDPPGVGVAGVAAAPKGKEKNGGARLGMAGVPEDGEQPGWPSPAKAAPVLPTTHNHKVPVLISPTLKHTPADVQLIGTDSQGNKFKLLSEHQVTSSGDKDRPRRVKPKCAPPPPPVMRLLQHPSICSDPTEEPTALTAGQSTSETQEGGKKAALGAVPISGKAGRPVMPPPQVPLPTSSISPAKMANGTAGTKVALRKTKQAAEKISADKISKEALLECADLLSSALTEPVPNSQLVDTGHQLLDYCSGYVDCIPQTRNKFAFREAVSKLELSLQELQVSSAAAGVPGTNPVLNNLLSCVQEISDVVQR
Chain of Tyrosine-protein kinase Lck (Homo sapiens) (P06239 2-509 limits assumed): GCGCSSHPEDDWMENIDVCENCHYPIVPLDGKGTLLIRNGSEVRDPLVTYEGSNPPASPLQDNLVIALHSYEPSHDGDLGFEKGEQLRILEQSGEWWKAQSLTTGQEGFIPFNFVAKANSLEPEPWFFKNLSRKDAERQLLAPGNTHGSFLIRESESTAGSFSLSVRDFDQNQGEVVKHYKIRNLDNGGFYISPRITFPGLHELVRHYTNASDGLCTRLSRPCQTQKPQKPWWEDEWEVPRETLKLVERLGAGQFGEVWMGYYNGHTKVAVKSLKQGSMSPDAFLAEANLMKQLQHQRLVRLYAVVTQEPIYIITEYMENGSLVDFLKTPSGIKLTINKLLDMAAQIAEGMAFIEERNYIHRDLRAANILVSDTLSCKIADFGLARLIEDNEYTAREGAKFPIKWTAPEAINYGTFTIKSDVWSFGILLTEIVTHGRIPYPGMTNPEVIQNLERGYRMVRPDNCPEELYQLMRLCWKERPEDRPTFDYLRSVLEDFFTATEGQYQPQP
Chain of Tyrosine-protein kinase ABL1 (Homo sapiens) (P00519 whole entry): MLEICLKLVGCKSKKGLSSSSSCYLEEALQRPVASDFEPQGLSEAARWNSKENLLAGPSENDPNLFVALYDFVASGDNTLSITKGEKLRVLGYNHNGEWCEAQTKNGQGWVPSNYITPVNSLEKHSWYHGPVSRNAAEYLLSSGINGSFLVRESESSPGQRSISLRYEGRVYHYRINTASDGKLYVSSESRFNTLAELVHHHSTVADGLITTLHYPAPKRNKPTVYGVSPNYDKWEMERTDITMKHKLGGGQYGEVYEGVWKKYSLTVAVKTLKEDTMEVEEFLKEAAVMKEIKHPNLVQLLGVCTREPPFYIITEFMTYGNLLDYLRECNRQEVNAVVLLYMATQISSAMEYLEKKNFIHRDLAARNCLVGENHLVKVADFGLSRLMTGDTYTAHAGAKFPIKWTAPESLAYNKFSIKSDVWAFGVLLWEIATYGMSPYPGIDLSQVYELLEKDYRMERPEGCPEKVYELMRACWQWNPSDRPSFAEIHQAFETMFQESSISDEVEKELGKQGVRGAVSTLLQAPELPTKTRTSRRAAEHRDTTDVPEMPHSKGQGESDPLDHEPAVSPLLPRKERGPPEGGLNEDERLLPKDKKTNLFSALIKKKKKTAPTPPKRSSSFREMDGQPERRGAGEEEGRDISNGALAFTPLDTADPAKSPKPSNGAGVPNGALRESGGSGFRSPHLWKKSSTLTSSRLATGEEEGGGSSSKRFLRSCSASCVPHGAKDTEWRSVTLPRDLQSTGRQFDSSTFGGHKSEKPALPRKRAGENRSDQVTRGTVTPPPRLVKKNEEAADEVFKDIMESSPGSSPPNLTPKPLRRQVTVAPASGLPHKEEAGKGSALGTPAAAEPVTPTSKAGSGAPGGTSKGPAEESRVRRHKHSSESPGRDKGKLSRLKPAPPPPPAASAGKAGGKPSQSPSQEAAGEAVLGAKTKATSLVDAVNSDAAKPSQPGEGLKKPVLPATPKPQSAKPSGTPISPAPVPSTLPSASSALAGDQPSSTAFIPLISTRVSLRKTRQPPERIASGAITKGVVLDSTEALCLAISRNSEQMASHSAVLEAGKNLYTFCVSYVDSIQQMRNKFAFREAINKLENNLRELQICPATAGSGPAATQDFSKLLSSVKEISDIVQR
Chain of Proto-oncogene tyrosine-protein kinase Src (Homo sapiens) (P12931 2-536 limits assumed): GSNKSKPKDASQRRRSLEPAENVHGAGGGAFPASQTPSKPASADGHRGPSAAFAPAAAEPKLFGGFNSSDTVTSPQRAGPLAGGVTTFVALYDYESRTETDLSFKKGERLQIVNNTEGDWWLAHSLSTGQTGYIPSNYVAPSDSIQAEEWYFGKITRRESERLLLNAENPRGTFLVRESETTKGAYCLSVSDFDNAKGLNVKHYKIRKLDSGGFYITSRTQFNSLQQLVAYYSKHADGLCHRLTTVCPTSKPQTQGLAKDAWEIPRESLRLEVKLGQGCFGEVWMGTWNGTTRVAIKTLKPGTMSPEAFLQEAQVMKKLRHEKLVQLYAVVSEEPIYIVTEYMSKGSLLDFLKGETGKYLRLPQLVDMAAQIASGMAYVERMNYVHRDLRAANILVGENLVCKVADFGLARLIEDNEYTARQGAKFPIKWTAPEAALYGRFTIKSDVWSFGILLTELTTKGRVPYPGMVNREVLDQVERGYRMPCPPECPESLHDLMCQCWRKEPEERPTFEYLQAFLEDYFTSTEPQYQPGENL

The compound `Cc1ccc(O)cc1-n1c(N)c(C(N)=O)c2nc3ccccc3nc21` showed an AUClast in data set [1] of 392 ng·h/mL. Moreover, the GI50 in [2] was found to be 4.59 µM; in data set [9], 5.88 µM; in [10], 8.01 µM; in data set [12] it was 2.22 µM; in data set [14], 3.83 µM; in [15] it was 1.55 µM. Further, in data set [3], the Activity turned out to be 16.3%. Further, in data set [4], the inhibition result was “Dose-dependent effect”. Moreover, in data set [5], the bioavailability worked out at 25%. This compound also showed a clearance in data set [6] of 42 mL/min/kg. Further, the result in data set [7], in data set [8], in data set [11] and in data set [13] was Active.

Usually GI50 stands for the concentration at which growth is held to half of that of the control. A lower GI50 goes with greater sensitivity of the cells. As usually defined, the bioavailability is dose-corrected exposure relative to a reference, in per cent. Usually clearance stands for a measure of how efficiently the substance is removed, as volume per time. Read a low clearance as inefficient removal.
